CSC inhib – cancer stem cell inhibition; cancer stem cell-like cells viability, luminescence; inhibition, % at 7.5 µM; hit rate 1.1% among 300,000; in the data active = inhibition above about 75%; tested in HMLE shEcad cells
PREPL inhibitor – inhibits the human prolyl oligopeptidase-like enzyme; Q4J6C6; recombinant PREPL, fluorescence polarization activity-based probe; inhibition, % at 5.96 µM; hit rate 0.68% among 320,000; AID 2751; in the data active = inhibition above about 43%;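 note: 0% = enzyme with DMSO and 100% = wells lacking enzyme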
Target sequence (Q4J6C6 whole entry, looked up): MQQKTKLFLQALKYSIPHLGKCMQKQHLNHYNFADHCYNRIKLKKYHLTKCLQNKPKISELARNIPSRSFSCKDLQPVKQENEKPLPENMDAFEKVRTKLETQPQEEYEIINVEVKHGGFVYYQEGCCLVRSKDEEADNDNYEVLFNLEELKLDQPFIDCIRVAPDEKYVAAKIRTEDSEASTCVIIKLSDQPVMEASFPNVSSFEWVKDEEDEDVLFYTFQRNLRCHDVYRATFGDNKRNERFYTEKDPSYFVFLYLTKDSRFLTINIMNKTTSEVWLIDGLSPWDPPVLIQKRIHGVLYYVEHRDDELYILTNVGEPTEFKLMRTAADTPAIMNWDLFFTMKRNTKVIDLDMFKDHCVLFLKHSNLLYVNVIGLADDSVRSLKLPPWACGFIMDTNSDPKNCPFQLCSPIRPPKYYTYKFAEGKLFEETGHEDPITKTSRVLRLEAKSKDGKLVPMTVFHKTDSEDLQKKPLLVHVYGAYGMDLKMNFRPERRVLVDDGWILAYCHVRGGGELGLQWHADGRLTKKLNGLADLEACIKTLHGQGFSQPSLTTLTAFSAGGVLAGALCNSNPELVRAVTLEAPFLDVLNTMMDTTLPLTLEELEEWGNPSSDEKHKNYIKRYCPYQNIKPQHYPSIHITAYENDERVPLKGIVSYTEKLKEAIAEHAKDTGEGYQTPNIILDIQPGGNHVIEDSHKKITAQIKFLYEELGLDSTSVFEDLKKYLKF
Beta apoptosis – beta cell apoptosis inhibition | protection from apoptosis, % (no concentration beside the values) | hit rate 0.8% among 300,000 | AID 435005 | INS-1E cytokine-induced death, ATP luminescence, 48 h; percent of positive-control rescue, neutral wells zero;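 active = Every replicate reaches about 75%, or at least half do and their mean reaches it too, limit read from the data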;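 note: 0% = cytokine-treated negative control wells and 100% = positive control rescue; higher means more ATP so stronger rescue from cytokine killing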
GRIN3A LBD mod – modulators (binders) of human NR3A ligand-binding domain. NR3A LBD differential scanning fluorimetry, Tm shift; 0% = protein alone, 100% = glycine-bound protein. Tm shift relative to glycine control, % at 25 µM. hit rate 2.5% among 340,000. AID 1259313;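 active = melting temperature shift of at least 10% of the positive control shift, at one fixed dose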
T cruzi inh – blocks replication of Trypanosoma cruzi. T. cruzi beta-gal in NIH3T3, luminescence, 90 h. inhibition, % (concentration not given with the values). hit rate 1.4% among 300,000;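 active = mean inhibition across valid replicates above about 55%, limit read from the data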;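 note: signal also drops with host cell toxicity which is not excluded here; 0% = plate median of DMSO wells and 100% = zero luminescence signal; higher percent means less beta-gal luminescence so fewer parasites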
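Assay system: NIH/3T3 host cells with β-galactosidase reporter T. cruzi; input: 5,000 host fibroblasts per well; compound: single 50 nL compound addition per well in DMSO; timing: ≥90 h infection period, 3 h prior cell attachment; measured by: GalScreen β-gal luminescence, detergent lysis, 60 min; evaluation: percent inhibition of parasite-derived β-gal signal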
CHOP inhibitor – blocks CHOP induction under ER stress; CHO-K1 CHOP-promoter luciferase, tunicamycin-induced, 15-18 h; inhibition, % at 10 µM; hit rate 3.8% among 220,000;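 active = compounds that reduced the stress-induced luciferase reporter signal by more than about 70% of percent inhibition, limit read from the data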;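 note: 0% = tunicamycin plus vehicle and 100% = wells without tunicamycin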
* = called active by the depositor; u = inconclusive; x = not tested or not shown. Sampled rows, rich in hits. Any-hit rate of the full collection: about 6.7%.

SMILES	CSC inhib	PREPL inhibitor	Beta apoptosis	GRIN3A LBD mod	T cruzi inh	CHOP inhibitor
CC(C)NC(=O)NC1C2CC3CC(C2)CC1C3 (centres undefined)	-10.5	-5.2	-0.8	12.5*	1.9	5.7
COc1ccc(C(=O)/C=C/C(=O)N(Cc2ccc3c(c2)OCO3)C(C(=O)NC2CCCCC2)c2ccncc2)c(O)c1 (centres undefined)	-6.7	-5.1	10.3	7.9	4.9	20.9
CC(C)c1ccc(NC(=O)c2cc(S(=O)(=O)N3CCCC3)c[nH]2)cc1	3.0	4.9	-6.6	-11.2	-13.6	x
O=c1oc2ccc3ccccc3c2cc1-c1nnc(-c2ccccc2)o1	10.4	20.9	-2.8	-11.3	-12.9	13.3
COc1ccc(C)cc1NC(=O)c1cc2c(=O)n3ccccc3nc2n1C	-3.9	-4.2	-4.9	0.6	x	-23.7
N=c1c(S(=O)(=O)c2ccc(Cl)cc2)cc2c(=O)n3ccccc3nc2n1C1CCCC1	-5.4	-1.9	-10.2	8.4	55.1*	x
C=C(C)C1Cc2c(C)nn(-c3ccccc3)c2C1 (centres undefined)	4.0	-4.3	-1.0	-0.4	-16.1	-13.5
Cc1ccc(C(=O)c2ccc(C(F)(F)F)cc2)cc1	-14.5	1.6	-3.0	x	-1.3	93.3*
CCN(CC)CC#CCC(O)(c1ccccc1)C1CCCC1 (centres undefined)	3.1	15.5	0.7	0.1	59.2*	36.1
O=C(CN1C(=O)NC(Cc2ccccc2)C1=O)Nc1ccc(F)c(Cl)c1 (centres undefined)	x	-5.1	-8.0	29.3*	x	x
O=C(NC1CCCC1)C(c1ccc(F)cc1)N(Cc1ccc(F)cc1)C(=O)CCl (centres undefined)	-10.2	3.8	0.7	-0.1	-12.7	91.9*
COc1ccc(CNC(=O)COC(=O)c2ccc(S(=O)(=O)NCc3ccco3)cc2)cc1	15.3	6.5	4.3	0.3	x	x
CN1c2ccccc2Sc2cc(N)ccc21	53.0	6.6	x	0.3	70.9*	x
ClC(Cl)c1nnc(-c2ccccc2)c(-c2c[nH]c3ccccc23)n1	-2.0	8.4	1.5	-3.5	-34.0	80.2*
Clc1nc(-c2ccccn2)nc2scc(-c3ccccc3)c12	0.3	2.3	51.1	23.5*	14.2	35.1
C=CCn1c(-c2ccccc2)cc(SC)c(C#N)c1=O	17.1	0.2	-16.4	-4.8	22.7	53.6
OC12CCCCC1C(c1ccc3c(c1)OCO3)N(Cc1ccc(F)cc1)CC2 (centres undefined)	1.3	-19.8	-6.6	-3.5	18.8	90.2*
CCC(CC)NC(=O)CO/N=C/c1ccc(Cl)cc1Cl	-7.3	8.3	0.3	3.3	7.2	34.8
COc1ccccc1Nc1nc(-c2cccc(N3C(=O)c4ccccc4C3=O)c2)cs1	31.0	-2.6	x	15.5*	-5.4	48.8
CCCCN1CC(COC)Oc2cccc(F)c2S1(=O)=O (centres undefined)	x	x	x	-2.4	x	x
c1ccc(Oc2nc3ccccc3n3cccc23)cc1	-2.5	3.9	4.4	2.8	-7.6	70.5*
Cc1ccc2nc(N(CCCN(C)C)C(=O)c3ccc(S(=O)(=O)N4CCOCC4)cc3)sc2c1	0.1	-16.4	4.9	-22.5	59.7*	x
Cc1ccc(N=CC2=C(O)CC(c3cccc(Cl)c3)CC2=O)cc1 (centres undefined)	22.1	6.8	0.1	0.4	-34.5	29.0
O=S(=O)(NCCSc1ccccc1)c1ccc(F)cc1	-12.3	-23.1	-7.1	0.9	6.9	90.9*
COc1ccc(N=Cc2oc3ccc4ccccc4c3c2O)cc1	1.5	2.5	2.1	14.9*	-3.7	-25.2
SMILES	CSC inhib	PREPL inhibitor	Beta apoptosis	GRIN3A LBD mod	T cruzi inh	CHOP inhibitor
Cc1ccccc1NC(=O)c1ccc2c(c1)C(=O)N(CCC(C)C)C2=O	-4.5	6.3	-2.0	-4.4	-6.3	78.8*
CC(=O)Nc1cccc(NC(=O)Nc2cccc(F)c2)c1	-9.2	-1.6	5.1	28.9*	25.9	12.1
COc1ccc(/C=C/C(=O)NC(=S)Nc2ccccc2C(=O)NC2CCCCC2)cc1	21.5	30.7	78.6*	28.4*	6.5	90.0*
O=C(N/N=C/c1ccccc1F)c1ccccc1OCc1ccccc1	-7.4	-34.6	x	0.8	23.6	x
COc1cc(CCC(=O)OCC(=O)Nc2ccc(C)cc2Cl)cc(OC)c1OC	-15.9	15.0	x	0.8	-5.1	x
C/C(=N\Nc1ccc([N+](=O)[O-])cc1)c1ccco1	5.1	21.2	10.9	2.2	9.4	36.7
CC(=O)c1c(C)[nH]c(C(=O)OCC(=O)Nc2ccc3[nH]c(=O)[nH]c3c2)c1C	-2.9	11.7	-3.4	20.8*	-6.9	x
CCOc1ccc(CCN2C(=O)C(=O)N([C@@H](CC(C)C)CN3CCC[C@@H]3CN3C(=O)C(=O)NC[C@@H]3Cc3ccccc3)C[C@@H]2Cc2ccc(O)cc2)cc1	x	x	x	-4.1	x	x
O=C1c2cccc3cc([N+](=O)[O-])cc(c23)C(=O)N1CCN1CCCC1	x	x	x	-0.6	56.0*	-138.4
COc1ccc(C(=O)NCCNc2ccc([N+](=O)[O-])cc2)cc1	-1.8	-8.1	-3.9	14.3*	8.8	-1.0
Cc1ccc(C(=O)Nc2sc(C)c(C)c2C(=O)c2ccccc2)cc1	41.1	-0.5	1.9	20.5*	7.5	31.9
[N-]=[N+]=Nc1ccc(C(=O)CSC[C@H](NC(=O)CC[C@H](N)C(=O)O)C(=O)NCC(=O)O)cc1	x	x	x	x	x	17.2
Cc1ccccc1Cn1cnc2c(cnn2C(C)(C)C)c1=O	-0.8	4.9	0.7	-0.5	17.2	-19.6
COc1cccc(NC(=O)CN(C)S(=O)(=O)c2ccc3[nH]c(=O)oc3c2)c1	14.0	20.1	-1.6	-1.3	-21.9	x
CCN(CC)c1ccc2cc(-c3nc4ccccc4n3C)c(=O)oc2c1	40.1	25.6	39.5	2.0	19.8	x
CN(C)CCN(C(=O)CCS(=O)(=O)c1ccccc1)c1nc2c(F)cccc2s1	-2.6	5.7	-5.6	0.1	28.4	x
O=C(NCCCN1CCN(c2ccccc2F)CC1)Nc1ccc(F)cc1	-2.9	17.7	0.3	0.1	4.0	37.2
C=CCNC(=S)N/N=C/c1ccc(-c2ccc(Br)cc2)o1	16.9	14.1	-1.0	16.5*	u	-30.9
CCCCOc1ccc(-c2nnn(CC(=O)NCCc3c[nH]c4ccccc34)n2)cc1	12.0	2.0	5.9	16.7*	46.2	79.1*
NC(=O)N/N=C/c1c(Sc2nnnn2-c2ccccc2)nc2ccccn2c1=O	25.3	5.2	-51.1	28.7*	15.1	-7.2
Cc1cc(C)c2nc(N3CCCC(C(=O)NCCCN4CCOCC4)C3)sc2c1 (centres undefined)	-10.9	11.2	-1.1	-0.4	5.5	22.3
O=C(N/N=C/c1cc([N+](=O)[O-])ccc1O)c1c[nH]c2ccccc12	u	14.7	78.1*	27.2*	4.3	80.7*

Source: PubChem BioAssay
